Reference: ChEMBL document CHEMBL4219220, “Novel compounds that target lipoprotein lipase and mediate growth arrest in acute lymphoblastic leukemia” (Bioorg Med Chem Lett, 2018)
Calls of active or inactive are those of the source. No cut-off for these calls is given here.

Assays:
SUP-B15 [1] = test: Antiproliferative activity in human SUP-B15 cells assessed as inhibition of cell proliferation at 50 uM incubated for 72 hrs by CCK8 assay; assay type: functional, cell-based
Outline: (§1)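 REH (Ph-negative, peripheral blood derived) and SupB15 (Ph-positive, bone marrow derived) B-ALL cells seeded at 50,000 cells/well in 96-well plates. Single test concentration of 50 μM (final) for 72 h, with untreated cells as controls. Proliferation read by CCK-8 (reagent 2 h at 37° C, absorbance 450 nm). Mean ± SEM, N = 3.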

REH [2] = test: Antiproliferative activity in human REH cells assessed as inhibition of cell proliferation at 50 uM incubated for 72 hrs by CCK8 assay; assay type: functional; outline: as §1
REH [3] = test: Induction of cell death in human REH cells co-cultured with bone marrow stromal cells assessed as reduction in live cell population of suspended floater cells at 20 to 40 uM; assay type: functional, cell-based
Outline: (§2)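 REH leukemic cells in co-culture with bone marrow stromal cells. Two fractions were scored: suspended floaters (FL), and phase dim (PD) cells lying beneath the stromal layer. Read-outs were live cell population and cell death.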

REH [4] = test: Induction of cell death in human REH cells co-cultured with bone marrow stromal cells assessed as reduction in live cell population of phase dim cells buried underneath bone marrow stromal layer at 20 to 40 uM; assay type: functional, cell-based; outline: as §2
SUP-B15 [5] = test: Antiproliferative activity in human SUP-B15 cells assessed as inhibition of cell proliferation incubated for 72 hrs by CCK8 assay; assay type: functional, cell-based; settings: SUP-B15, 72 h
Outline: (§3)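 Dose-response in REH and SupB15 cells. Proliferation read by CCK-8 after 72 h of compound exposure (reagent 2 h at 37° C, absorbance 450 nm). IC50 taken from the dose-response curve.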

REH [6] = test: Induction of cell death in human REH cells co-cultured with bone marrow stromal cells assessed as increase in cell death of phase dim cells buried underneath bone marrow stromal layer at 20 to 40 uM; assay type: functional, cell-based; outline: as §2
REH [7] = test: Antiproliferative activity in human REH cells assessed as inhibition of cell proliferation incubated for 72 hrs by CCK8 assay; assay type: functional, cell-based; outline: as §3
REH [8] = test: Induction of cell death in human REH cells co-cultured with bone marrow stromal cells assessed as increase in cell death of suspended floater cells at 20 to 40 uM; assay type: functional, cell-based; outline: as §2
Albumin = Albumin (Homo sapiens, UniProt P02768); test: Binding affinity to serum albumin (unknown origin) at 1 to 100 uM; assay type: ADME; settings: read-out: PB
Sequence of Albumin (P02768 whole entry): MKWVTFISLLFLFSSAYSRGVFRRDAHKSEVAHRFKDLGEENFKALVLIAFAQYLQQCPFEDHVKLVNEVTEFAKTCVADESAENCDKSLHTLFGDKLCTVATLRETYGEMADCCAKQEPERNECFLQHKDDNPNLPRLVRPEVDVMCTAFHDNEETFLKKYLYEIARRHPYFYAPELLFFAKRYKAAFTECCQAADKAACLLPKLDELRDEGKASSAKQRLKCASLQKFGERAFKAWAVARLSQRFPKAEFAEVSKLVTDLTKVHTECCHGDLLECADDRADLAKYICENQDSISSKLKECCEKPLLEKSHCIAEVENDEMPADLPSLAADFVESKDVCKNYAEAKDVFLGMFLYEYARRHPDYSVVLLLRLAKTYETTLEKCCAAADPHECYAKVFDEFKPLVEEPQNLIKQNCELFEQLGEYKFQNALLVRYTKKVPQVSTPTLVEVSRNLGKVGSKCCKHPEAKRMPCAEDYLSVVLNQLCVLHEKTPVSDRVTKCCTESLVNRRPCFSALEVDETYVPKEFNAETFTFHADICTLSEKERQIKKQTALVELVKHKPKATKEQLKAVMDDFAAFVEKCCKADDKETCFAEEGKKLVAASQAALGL

Row | SMILES | inhibition (SUP-B15 [1]) | inhibition (REH [2]) | also measured
1 | CSCc1nc(CNC(=O)C2C(c3ccc(F)cc3)C2(C)C)no1 (configuration not stated) | inactive | Active | 
2 | Cc1cnc(CNC(=O)C2C(c3ccc(F)cc3)C2(C)C)cn1 (configuration not stated) | inactive | Active | 
3 | Cc1nccn1-c1ccccc1CNC(=O)C1C(c2ccc(F)cc2)C1(C)C (configuration not stated) | inactive | Active | 
4 | CC1C=NN=C1C(C)NC(=O)C1C(c2ccc(F)cc2)C1(C)C (configuration not stated) | inactive | Active | 
5 | Cc1cccc(=O)n1CCCNC(=O)C1C(c2ccc(F)cc2)C1(C)C (configuration not stated) | inactive | Active | 
6 | CC1(C)C(C(=O)NCCCc2cnc(N)s2)C1c1ccc(F)cc1 (configuration not stated) | inactive | Active | 
7 | Cc1cccnc1CN1CCN(C(=O)C2C(c3ccc(F)cc3)C2(C)C)CC1 (configuration not stated) | inactive | Active | 
8 | Cc1nc[nH]c1CCCCNC(=O)C1C(c2ccc(F)cc2)C1(C)C (configuration not stated) | inactive | Active | 
9 | CC1(C)C(C(=O)NCCCN2CCOCC2)C1c1ccc(F)cc1 (configuration not stated) | inactive | Active | 
10 | CCc1c(C)nn(CCNC(=O)C2C(c3ccc(F)cc3)C2(C)C)c1C (configuration not stated) | Active |  | Activity (REH [3]): Active; Activity (REH [4]): Active; IC50 (SUP-B15 [5]): 44.7 µM; Activity (REH [6]): Active; IC50 (REH [7]): 16.5 µM; Activity (REH [8]): Active; fraction unbound at up to 100 µM (Albumin): > 0.95; inhibition at 50 µM (REH [2]): > 50%
11 | Cc1cc(CNC(=O)C2C(c3ccc(F)cc3)C2(C)C)ccn1 (configuration not stated) | inactive | Active | 
12 | COCc1cc(CNC(=O)C2C(c3ccc(F)cc3)C2(C)C)n[nH]1 (configuration not stated) | inactive | Active | 
13 | CN1CC2(CCC1=O)CCN(C(=O)C1C(c3ccc(F)cc3)C1(C)C)CC2 (configuration not stated) | inactive | Active | 
14 | CC1(C)C(C(=O)NCCNc2cccnc2)C1c1ccc(F)cc1 (configuration not stated) | inactive | Active | 
15 | CC1(C)C(C(=O)NCC2CCC(C(=O)O)CC2)C1c1ccc(F)cc1 (configuration not stated) | inactive | Active | 
16 | CC1(C)C(C(=O)N2CCN(c3cnccn3)CC2)C1c1ccc(F)cc1 (configuration not stated) | inactive | Active | 
17 | CC1(C)C(C(=O)N2CCC3(CCCO3)CC2)C1c1ccc(F)cc1 (configuration not stated) | inactive | Active | 
18 | CC1(C)C(C(=O)NCc2noc(-c3ccco3)n2)C1c1ccc(F)cc1 (configuration not stated) | inactive | Active | 
19 | CSc1ncc(CNC(=O)C2C(c3ccc(F)cc3)C2(C)C)n1C (configuration not stated) | inactive | Active | 
20 | CC1(C)C(C(=O)N2CC(c3cccnc3)C2)C1c1ccc(F)cc1 (configuration not stated) | inactive | Active | 
